Measurements taken from ChEMBL document CHEMBL2331221, “Potent elastase inhibitors from cyanobacteria: structural basis and mechanisms mediating cytoprotective and anti-inflammatory effects in bronchial epithelial cells” (J Med Chem, 2013).
Calls of active or inactive are those of the source. The rule behind the calls is not given here.

Tests used:
[1] = biological target: Kallikrein-13 (Homo sapiens) (UniProt Q9UKR3); assay: Inhibition of Kallikrein-13 (unknown origin) using VPR-AMC substrate assessed as residual activity at 10 uM incubated for 15 mins prior to substrate addition measured for 2 hrs
How it was run: (§1)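 Protease panel screen: enzyme and test inhibitor preincubated 15 min in the enzyme's reaction buffer, then substrate added. Reaction followed for 2 h, and activity was taken from the initial linear portion of the progress-curve slope. Enzyme, substrate, buffer and detection conditions for each target are given only in the paper's supporting table.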

[2] = biological target: Caspase-10 (Homo sapiens) (UniProt Q92851); assay: Inhibition of Caspase 10 (unknown origin) using Ac-LEHD-AMC substrate assessed as residual activity at 10 uM incubated for 15 mins prior to substrate addition measured for 2 hrs; how it was run: as §1
[3] = biological target: Tryptase gamma (Homo sapiens, UniProt Q9NRR2); assay: Inhibition of Tryptase gamma1 (unknown origin) using Z-GPR-AMC substrate incubated for 15 mins prior to substrate addition measured for 2 hrs
How it was run: (§2)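 Protease panel screen: enzyme and inhibitor preincubated 15 min in reaction buffer, then substrate added; reaction followed for 2 h and the initial linear part of the progress curve used for activity. Enzyme, substrate, buffer and detection details are given only in a supporting table.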

[4] = species: Homo sapiens; assay: Inhibition of Thrombin alpha (unknown origin) using H-D-CHA -Ala-Arg-AMC.2AcOH substrate assessed as residual activity at 10 uM incubated for 15 mins prior to substrate addition measured for 2 hrs; how it was run: as §2
[5] = biological target: Plasma kallikrein (Homo sapiens) (UniProt P03952); assay: Inhibition of Plasma Kallikrein (unknown origin) using Z-FR-AMC substrate assessed as residual activity at 10 uM incubated for 15 mins prior to substrate addition measured for 2 hrs; how it was run: as §2
[6] = biological target: Pro-cathepsin H (Homo sapiens) (UniProt P09668); assay: Inhibition of Cathepsin H (unknown origin) using R-AMC substrate assessed as residual activity at 10 uM incubated for 15 mins prior to substrate addition measured for 2 hrs; how it was run: as §1
[7] = biological target: Collagenase 3 (Homo sapiens) (UniProt P45452); assay: Inhibition of MMP13 (unknown origin) using (5-FAM/QXLTM) FRET peptide substrate assessed as residual activity at 10 uM incubated for 15 mins prior to substrate addition measured for 2 hrs; how it was run: as §1
[8] = biological target: Beta-secretase 1 (Homo sapiens) (UniProt P56817); assay: Inhibition of BACE1 (unknown origin) using MCA-SEVNLDAEFRK(Dnp)-RR-NH2 substrate assessed as residual activity at 10 uM incubated for 15 mins prior to substrate addition measured for 2 hrs; how it was run: as §1
[9] = biological target: Plasminogen (Homo sapiens) (UniProt P00747); assay: Inhibition of Plasmin (unknown origin) using H-D-CHA -Ala-Arg-AMC.2AcOH substrate assessed as residual activity at 10 uM incubated for 15 mins prior to substrate addition measured for 2 hrs; how it was run: as §2
[10] = biological target: Stromelysin-1 (Homo sapiens) (UniProt P08254); assay: Inhibition of MMP3 (unknown origin) using (5-FAM/QXLTM) FRET peptide substrate assessed as residual activity at 10 uM incubated for 15 mins prior to substrate addition measured for 2 hrs; how it was run: as §1
[11] = biological target: Trypsin (Homo sapiens, UniProt P07477+P07478+P35030); assay: Inhibition of Trypsin (unknown origin) using H-D-CHA -Ala-Arg-AMC.2AcOH substrate incubated for 15 mins prior to substrate addition measured for 2 hrs; format: protein assay; how it was run: as §2
[12] = biological target: Dipeptidyl peptidase 1 (Homo sapiens) (UniProt P53634); assay: Inhibition of Cathepsin C (unknown origin) using Z-FR-AMC substrate assessed as residual activity at 10 uM incubated for 15 mins prior to substrate addition measured for 2 hrs; how it was run: as §1
[13] = biological target: Kallikrein-12 (Homo sapiens, UniProt Q9UKR0); assay: Inhibition of Kallikrein-12 (unknown origin) using VPR-AMC substrate incubated for 15 mins prior to substrate addition measured for 2 hrs; how it was run: as §1
[14] = biological target: T1, Neutrophil elastase (Homo sapiens) (UniProt P08246); details: BEAS2B, 100 uM
T1 sequence (whole entry): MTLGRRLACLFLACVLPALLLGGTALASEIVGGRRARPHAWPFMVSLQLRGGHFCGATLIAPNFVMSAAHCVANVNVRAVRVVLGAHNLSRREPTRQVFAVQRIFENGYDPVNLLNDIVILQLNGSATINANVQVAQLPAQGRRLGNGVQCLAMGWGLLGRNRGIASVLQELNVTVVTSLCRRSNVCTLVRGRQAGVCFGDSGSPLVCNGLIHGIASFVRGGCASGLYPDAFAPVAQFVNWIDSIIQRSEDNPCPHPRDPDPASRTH

[15] = biological target: Matrix metalloproteinase-9 (Homo sapiens) (UniProt P14780); assay: Inhibition of MMP9 (unknown origin) using (5-FAM/QXLTM) FRET peptide substrate assessed as residual activity at 10 uM incubated for 15 mins prior to substrate addition measured for 2 hrs; how it was run: as §2
[16] = biological target: Urokinase-type plasminogen activator (Homo sapiens) (UniProt P00749); assay: Inhibition of Urokinase (unknown origin) using Bz-b-Ala-Gly-Arg-AMC.AcOH substrate assessed as residual activity at 10 uM incubated for 15 mins prior to substrate addition measured for 2 hrs; how it was run: as §2
[17] = biological target: Cathepsin L2 (Homo sapiens) (UniProt O60911); assay: Inhibition of Cathepsin V (unknown origin) using Z-FR-AMC substrate assessed as residual activity at 10 uM incubated for 15 mins prior to substrate addition measured for 2 hrs; how it was run: as §1
[18] = biological target: Coagulation factor X (Homo sapiens) (UniProt P00742); assay: Inhibition of Factor-10a (unknown origin) using CH3SO2-D-CHA-Gly-Arg-AMC-AcOH substrate assessed as residual activity at 10 uM incubated for 15 mins prior to substrate addition measured for 2 hrs; how it was run: as §1
[19] = Inhibition of Hepatitis C virus NS3/4A protease using Anaspec EnzoLyte substrate incubated for 15 mins prior to substrate addition measured for 2 hrs; parameters: species or system Hepacivirus hominis; how it was run: as §1
[20] = biological target: Cathepsin G (Homo sapiens) (UniProt P08311); assay: Inhibition of Cathepsin G (unknown origin) using Suc-AAPF-AMC substrate assessed as residual activity at 10 uM incubated for 15 mins prior to substrate addition measured for 2 hrs; how it was run: as §1
[21] = biological target: Vitamin K-dependent protein C (Homo sapiens) (UniProt P04070); assay: Inhibition of Activated Protein C (unknown origin) using Boc-DVLR-ANSNH-C4H9 substrate assessed as residual activity at 10 uM incubated for 15 mins prior to substrate addition measured for 2 hrs; how it was run: as §1
[22] = Inhibition of human pancreatic chymotrypsin assessed as proteolysis using N-succinyl-Ala-Ala-Pro-Phe-p-nitroanilide substrate incubated for 30 mins prior to substrate addition
[23] = biological target: 72 kDa type IV collagenase (Homo sapiens) (UniProt P08253); assay: Inhibition of MMP2 (unknown origin) using (5-FAM/QXLTM) FRET peptide substrate assessed as residual activity at 10 uM incubated for 15 mins prior to substrate addition measured for 2 hrs; how it was run: as §1
[24] = biological target: Cathepsin S (Homo sapiens) (UniProt P25774); assay: Inhibition of Cathepsin S (unknown origin) using Z-FR-AMC substrate assessed as residual activity at 10 uM incubated for 15 mins prior to substrate addition measured for 2 hrs; how it was run: as §1
[25] = biological target: Coagulation factor XI (Homo sapiens, UniProt P03951); assay: Inhibition of Factor-11a (unknown origin) using (Boc-Glu(OBzl)-Ala-Arg)-MCA substrate incubated for 15 mins prior to substrate addition measured for 2 hrs; how it was run: as §1
Coagulation factor XI, sequence (P03951 19-387 limits assumed): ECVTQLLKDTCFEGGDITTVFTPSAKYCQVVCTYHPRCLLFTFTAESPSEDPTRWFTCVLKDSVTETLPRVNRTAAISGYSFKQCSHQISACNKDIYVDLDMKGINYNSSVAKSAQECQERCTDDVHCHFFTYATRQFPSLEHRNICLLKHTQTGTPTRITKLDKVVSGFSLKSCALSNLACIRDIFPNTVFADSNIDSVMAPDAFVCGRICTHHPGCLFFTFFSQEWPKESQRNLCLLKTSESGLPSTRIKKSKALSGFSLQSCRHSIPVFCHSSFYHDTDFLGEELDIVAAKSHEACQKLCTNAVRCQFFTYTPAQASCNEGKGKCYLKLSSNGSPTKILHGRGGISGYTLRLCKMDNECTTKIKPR
Coagulation factor XI, sequence (P03951 388-625 limits assumed): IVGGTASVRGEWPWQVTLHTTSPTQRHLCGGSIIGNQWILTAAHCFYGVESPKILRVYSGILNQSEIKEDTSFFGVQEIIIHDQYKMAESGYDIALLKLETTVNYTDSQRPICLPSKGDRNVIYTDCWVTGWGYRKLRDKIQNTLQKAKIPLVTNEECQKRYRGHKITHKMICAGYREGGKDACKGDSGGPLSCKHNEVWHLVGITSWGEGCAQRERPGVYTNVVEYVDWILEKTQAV

Kallikrein-13 (Homo sapiens), sequence (Q9UKR3 whole entry): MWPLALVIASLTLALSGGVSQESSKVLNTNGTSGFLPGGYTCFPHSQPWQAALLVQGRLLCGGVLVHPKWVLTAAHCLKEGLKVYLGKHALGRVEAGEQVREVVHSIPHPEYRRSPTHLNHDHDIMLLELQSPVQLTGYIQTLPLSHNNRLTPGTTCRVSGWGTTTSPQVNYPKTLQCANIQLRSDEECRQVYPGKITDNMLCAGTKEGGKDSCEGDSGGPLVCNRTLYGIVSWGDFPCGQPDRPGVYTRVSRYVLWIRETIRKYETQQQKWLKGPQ
Caspase-10 (Homo sapiens), sequence (Q92851 220-415 limits assumed): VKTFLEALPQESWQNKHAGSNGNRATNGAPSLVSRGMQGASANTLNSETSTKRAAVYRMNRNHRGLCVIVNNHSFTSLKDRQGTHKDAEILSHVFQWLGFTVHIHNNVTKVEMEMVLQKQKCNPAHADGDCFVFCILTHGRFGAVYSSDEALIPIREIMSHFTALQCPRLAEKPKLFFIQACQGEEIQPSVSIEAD
Caspase-10 (Homo sapiens), sequence (Q92851 416-521 limits assumed): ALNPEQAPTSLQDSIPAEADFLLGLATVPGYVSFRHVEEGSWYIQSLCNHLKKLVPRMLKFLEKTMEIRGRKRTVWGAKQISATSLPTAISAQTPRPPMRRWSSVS
Cathepsin L2 (Homo sapiens), sequence (O60911 whole entry): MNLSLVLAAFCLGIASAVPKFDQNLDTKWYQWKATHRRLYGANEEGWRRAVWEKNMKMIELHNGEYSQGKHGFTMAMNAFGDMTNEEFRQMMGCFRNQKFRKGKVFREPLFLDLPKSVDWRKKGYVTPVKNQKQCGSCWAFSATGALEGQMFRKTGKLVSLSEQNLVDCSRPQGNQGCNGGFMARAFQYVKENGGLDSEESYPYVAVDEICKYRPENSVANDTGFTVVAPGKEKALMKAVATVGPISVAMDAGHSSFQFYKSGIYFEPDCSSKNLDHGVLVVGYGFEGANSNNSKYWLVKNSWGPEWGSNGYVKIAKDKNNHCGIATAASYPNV
Dipeptidyl peptidase 1 (Homo sapiens), sequence (P53634 25-134 limits assumed): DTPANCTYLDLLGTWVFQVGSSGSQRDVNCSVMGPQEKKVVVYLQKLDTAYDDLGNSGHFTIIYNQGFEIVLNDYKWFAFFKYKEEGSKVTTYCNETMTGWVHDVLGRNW
Dipeptidyl peptidase 1 (Homo sapiens), sequence (P53634 231-394 limits assumed): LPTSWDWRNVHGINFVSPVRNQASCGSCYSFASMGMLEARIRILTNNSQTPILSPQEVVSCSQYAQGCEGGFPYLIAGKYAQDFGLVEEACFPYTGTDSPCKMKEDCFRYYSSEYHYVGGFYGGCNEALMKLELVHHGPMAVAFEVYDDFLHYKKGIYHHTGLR
Dipeptidyl peptidase 1 (Homo sapiens), sequence (P53634 395-463 limits assumed): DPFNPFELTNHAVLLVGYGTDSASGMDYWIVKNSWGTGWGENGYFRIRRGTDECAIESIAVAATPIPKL
Cathepsin S (Homo sapiens), sequence (P25774 115-331 limits assumed): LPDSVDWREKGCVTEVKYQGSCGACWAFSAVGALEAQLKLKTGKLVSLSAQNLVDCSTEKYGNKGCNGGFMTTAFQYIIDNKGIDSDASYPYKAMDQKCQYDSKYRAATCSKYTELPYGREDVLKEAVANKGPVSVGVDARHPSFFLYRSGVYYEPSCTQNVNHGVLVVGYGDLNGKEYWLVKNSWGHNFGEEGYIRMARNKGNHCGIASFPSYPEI
Plasminogen (Homo sapiens), sequence (P00747 97-580 limits assumed): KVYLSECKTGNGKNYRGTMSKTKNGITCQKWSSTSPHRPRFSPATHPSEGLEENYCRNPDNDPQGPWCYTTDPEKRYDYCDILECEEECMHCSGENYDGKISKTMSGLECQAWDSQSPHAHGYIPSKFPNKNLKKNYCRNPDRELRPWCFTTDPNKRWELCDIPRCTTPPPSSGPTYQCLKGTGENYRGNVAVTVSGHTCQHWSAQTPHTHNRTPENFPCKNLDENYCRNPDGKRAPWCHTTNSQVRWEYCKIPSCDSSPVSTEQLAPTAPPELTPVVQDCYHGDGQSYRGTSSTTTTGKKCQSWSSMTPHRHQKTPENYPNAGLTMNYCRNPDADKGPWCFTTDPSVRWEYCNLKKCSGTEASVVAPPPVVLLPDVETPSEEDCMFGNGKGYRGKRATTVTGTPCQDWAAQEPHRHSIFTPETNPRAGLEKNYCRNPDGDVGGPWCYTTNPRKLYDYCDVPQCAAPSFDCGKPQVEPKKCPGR
Plasminogen (Homo sapiens), sequence (P00747 581-810 limits assumed): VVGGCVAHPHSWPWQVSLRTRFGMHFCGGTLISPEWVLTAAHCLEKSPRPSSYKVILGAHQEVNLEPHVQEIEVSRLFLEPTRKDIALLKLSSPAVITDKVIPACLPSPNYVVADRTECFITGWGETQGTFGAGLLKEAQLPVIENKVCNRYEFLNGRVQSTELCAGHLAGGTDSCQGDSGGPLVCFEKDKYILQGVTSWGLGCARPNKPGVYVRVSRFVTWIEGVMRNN
Plasma kallikrein (Homo sapiens), sequence (P03952 20-390 limits assumed): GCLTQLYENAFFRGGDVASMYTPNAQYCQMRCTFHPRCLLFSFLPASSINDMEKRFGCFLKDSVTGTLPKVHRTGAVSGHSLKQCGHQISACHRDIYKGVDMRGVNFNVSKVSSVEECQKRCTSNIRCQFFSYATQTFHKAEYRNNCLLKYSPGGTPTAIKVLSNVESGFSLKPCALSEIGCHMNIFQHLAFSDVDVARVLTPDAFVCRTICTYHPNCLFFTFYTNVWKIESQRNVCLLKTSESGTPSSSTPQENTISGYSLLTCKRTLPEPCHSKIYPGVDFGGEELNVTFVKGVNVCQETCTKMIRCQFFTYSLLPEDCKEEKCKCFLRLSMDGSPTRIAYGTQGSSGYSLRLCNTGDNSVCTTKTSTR
Plasma kallikrein (Homo sapiens), sequence (P03952 391-638 limits assumed): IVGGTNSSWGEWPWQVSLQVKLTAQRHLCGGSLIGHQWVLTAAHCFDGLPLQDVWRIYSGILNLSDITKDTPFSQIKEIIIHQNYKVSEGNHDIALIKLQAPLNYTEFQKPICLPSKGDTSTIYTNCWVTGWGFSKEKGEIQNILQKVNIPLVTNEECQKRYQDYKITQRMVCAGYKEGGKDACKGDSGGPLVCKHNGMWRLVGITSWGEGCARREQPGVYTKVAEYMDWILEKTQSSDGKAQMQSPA
Matrix metalloproteinase-9 (Homo sapiens), sequence (P14780 whole entry): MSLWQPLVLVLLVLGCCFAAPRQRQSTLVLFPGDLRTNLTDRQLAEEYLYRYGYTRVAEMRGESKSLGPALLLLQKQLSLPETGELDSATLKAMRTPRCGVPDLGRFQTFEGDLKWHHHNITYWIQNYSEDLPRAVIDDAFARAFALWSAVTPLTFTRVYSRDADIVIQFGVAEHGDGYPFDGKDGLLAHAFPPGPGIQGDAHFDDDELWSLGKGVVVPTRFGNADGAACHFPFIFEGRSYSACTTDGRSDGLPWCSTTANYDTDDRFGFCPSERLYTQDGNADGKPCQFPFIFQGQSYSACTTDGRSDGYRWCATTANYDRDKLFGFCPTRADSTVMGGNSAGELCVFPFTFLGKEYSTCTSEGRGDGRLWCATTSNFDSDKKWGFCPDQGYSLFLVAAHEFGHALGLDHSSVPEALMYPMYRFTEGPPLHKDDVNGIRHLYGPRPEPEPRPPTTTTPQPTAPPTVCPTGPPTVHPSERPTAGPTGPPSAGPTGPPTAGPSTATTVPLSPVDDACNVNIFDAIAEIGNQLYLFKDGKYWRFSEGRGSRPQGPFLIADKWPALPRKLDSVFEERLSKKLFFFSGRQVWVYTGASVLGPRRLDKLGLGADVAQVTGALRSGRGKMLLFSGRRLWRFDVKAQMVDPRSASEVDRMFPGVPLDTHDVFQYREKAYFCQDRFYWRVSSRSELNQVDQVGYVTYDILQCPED
Cathepsin G (Homo sapiens), sequence (P08311 whole entry): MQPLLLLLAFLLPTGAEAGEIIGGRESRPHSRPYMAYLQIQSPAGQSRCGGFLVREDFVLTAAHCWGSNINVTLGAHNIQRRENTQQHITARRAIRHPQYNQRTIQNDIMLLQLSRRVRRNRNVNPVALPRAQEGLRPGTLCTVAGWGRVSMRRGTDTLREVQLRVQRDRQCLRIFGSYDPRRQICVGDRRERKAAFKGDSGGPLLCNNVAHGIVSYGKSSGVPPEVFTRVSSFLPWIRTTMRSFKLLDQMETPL
Pro-cathepsin H (Homo sapiens), sequence (P09668 116-335 limits assumed, other chains not shown): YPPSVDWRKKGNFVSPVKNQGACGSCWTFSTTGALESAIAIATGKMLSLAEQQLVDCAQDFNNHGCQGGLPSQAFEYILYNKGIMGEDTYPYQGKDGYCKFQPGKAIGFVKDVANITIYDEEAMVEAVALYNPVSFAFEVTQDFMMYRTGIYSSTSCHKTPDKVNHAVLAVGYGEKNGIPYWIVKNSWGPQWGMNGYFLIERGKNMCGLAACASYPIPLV

With C/C=C1\NC(=O)[C@@H](NC(=O)[C@@H](NC(=O)[C@@H](COS(=O)(=O)[O-])OC)C(C)C)[C@@H](C)OC(=O)[C@H]([C@H](C)CC)NC(=O)[C@H](Cc2ccccc2)N(C)C(=O)[C@H](Cc2ccccc2)N2C(=O)[C@H](CC[C@H]2O)NC1=O.[Na+] [Symplostatin 5] the Activity [1] was 100%, the Activity [2] was 100% and the IC50 [3] was < 10 µM. It also gave an Activity [4] of 100%, an Activity [5] of 50% and an Activity [6] of 100%. For the same molecule, the Activity [7] was 100%, the Activity [8] was 100% and the Activity [9] was 100%. For the same molecule, the Activity [10] was 100%, the pIC50 [11] was > 5 and the Activity [12] was 50%. The IC50 [13] was < 10 µM, the inhibition [14] was “inactive” and the Activity [15] was 100%. For the same molecule, the Activity [16] was 100%, the Activity [17] was 100% and the Activity [18] was 100%. For the same molecule, the pIC50 [19] was > 5, the Activity [20] was 50% and the Activity [21] was 100%. The IC50 [22] was > 10 µM, the Activity [23] was 100% and the Activity [24] was 100%. The IC50 [25] was < 10 µM.
